Measurements collected from several papers.
Cell line: MCF7
Effect on: cell growth or viability

C#CCn1c(C2CC(c3ccc(F)cc3)=NN2C(C)=O)nc2ccccc21 (stereo not drawn)
IC50 (LDH; 48 h): 2.97 µM

CCCCCCCNC1=C(n2cncn2)C(=O)c2ccccc2C1=O
IC50 (MTT; 24 h): 22.3 µg/mL

COc1ccccc1/C=N/N=C1\C(=O)Nc2ccccc21
IC50 (MTT; 48 h): 22.1 µg/mL

C[C@H]1[C@H](C)CC[C@]2(C(=O)O)CC[C@]3(C)C(=CC[C@@H]4[C@@]5(C)CC[C@H](O)C(C)(C)[C@@H]5CC[C@]43C)[C@H]12
IC50 (MTT; 24 h): 27.3 µM

O=[N+]([O-])c1ccc(NC(=S)N/N=C/c2cccc3cc4ccccc4nc23)cc1
IC50 (MTT; 48 h): > 50 µM

NNc1nc2c(Cl)cc(Cl)cc2c(=O)n1-c1ccc(Cl)cc1
IC50 (MTT; 48 h): > 200 µM

O=C1CS/C(=N\c2ccccc2Cl)N1c1nnc(-c2ccc(C(F)(F)F)cc2/N=C2\SCC(=O)N2c2ccccc2Cl)s1
IC50 (MTT): 47.1 µM

c1ccc(-c2noc(-c3nn(Cc4ccncc4)c4ccccc34)n2)cc1
IC50 (48 h): 18.7 µM

C/C(=N\c1nc(N)nc(/N=C(\C)c2c(O)c3ccccc3oc2=O)n1)c1c(O)c2ccccc2oc1=O
IC50 (MTT; 48 h): 6.68 µM

CCOC(=O)C(=CNc1ccc(Oc2ccccc2)cc1)C(=O)OCC
IC50 (MTT): ≥ 200 µM

C[C@H]1[C@H](C)CC[C@]2(C)CC[C@]3(C)C(=CC(=O)[C@@H]4[C@@]5(C)CC[C@@H](O)[C@](C)(C(=O)NCc6cn(-c7ccc(Br)cc7)nn6)[C@@H]5CC[C@]43C)[C@H]12
IC50 (MTT; 24 h): 75.1 µM

C/C(=N\CCNCC/N=C(\C)c1c(O)c2ccccc2oc1=O)c1c(O)c2ccccc2oc1=O
IC50 (MTT; 48 h): 11 µM

Nc1ccn([C@@H]2O[C@H](CO)[C@@H](O)C2(F)F)c(=O)n1
IC50 (MTT; 48 h): 1.59 µg/mL

Fc1ccc2c(-c3ncc(-c4ccccc4)o3)nn(Cc3ccccc3)c2c1
IC50 (48 h): 71 µM

Cc1cccc(N=C2C(=O)N(Cc3ccccc3)c3ccccc32)c1
IC50 (MTT; 48 h): 8.11 µM

CCOC(=O)c1c(C)nc2ccc(-c3cccc(F)c3)cc2c1O
IC50 (MTT; 48 h): 10.5 µM

CN(C)C(=O)Nc1nc2ccc(Br)cc2c(=O)n1-c1ccccc1
IC50 (MTT; 48 h): 109 µM

O=C1CS/C(=N\c2cc(C(F)(F)F)ccc2-c2nnc(N3C(=O)CS/C3=N\c3ccc(F)c(O)c3)s2)N1c1ccc(F)c(O)c1
IC50 (MTT): 25.8 µM

c1ccc(Cc2nnc(-c3nn(Cc4ccccc4)c4ccccc34)o2)cc1
IC50 (48 h): 114 µM

O=[N+]([O-])c1ccc(O)c(C=NNc2ccc(C(F)(F)F)cc2)c1
IC50 (MTT; 24 h): 13 µM

COc1cccc(NC(=S)N/N=C/c2cccc3cc4ccccc4nc23)c1
IC50 (MTT; 48 h): > 50 µM

O=C1Nc2ccccc2C1=Nc1ccccc1I
IC50 (MTT; 48 h): 42.6 µM

CN1CCC(NC2CCc3[nH]c4c(C(N)=O)ccc(-c5ccccc5Cl)c4c3C2)CC1 (stereo not drawn)
IC50: 0.0164 µM

O=C1C(=Nc2ccccc2I)c2ccccc2N1Cc1ccc([N+](=O)[O-])cc1
IC50 (MTT; 48 h): 11.6 µM

Cc1nc2ccc(-c3ccc(OCc4ccccc4)c(F)c3)cc2c(O)c1C(=O)O
IC50 (MTT; 48 h): ≥ 100 µM

O=C1Nc2ccccc2C1=Nc1ccc(Cl)cc1
IC50 (MTT; 48 h): 72.3 µM

CNC(=O)c1cc(Oc2ccc(NC(=O)Nc3ccc(Cl)c(C(F)(F)F)c3)cc2)ccn1
IC50 (MTT; 48 h): 7.06 µM

NNc1nc2ccc(Br)cc2c(=O)n1-c1ccc(F)cc1
IC50 (MTT; 48 h): 10 µM

O=C(NCc1ccc(OC(F)(F)F)cc1)c1cn(Cc2ccc(F)cc2)c2ccc(Oc3ccccc3)cc2c1=O
IC50 (MTT; 24 h): 343 µM

COc1ccc(N=C2SCC(=O)N2c2nnc(-c3ccc(C(F)(F)F)cc3N=C3SCC(=O)N3c3ccc(OC)cc3)s2)cc1
IC50 (MTT): 73.5 µM

Fc1ccc2c(-c3nnc(Cc4ccccc4)[nH]3)nn(Cc3ccc(Cl)cc3Cl)c2c1
IC50 (48 h): 192 µM

CNc1cccc(Nc2nc(-c3ccncc3)nc3c2CNCC3)c1
IC50 (MTT): > 100 µM

COc1cccc2c1C(=O)c1c(O)c3c(c(O)c1C2=O)C[C@@](O)(C(=O)CO)C[C@@H]3O[C@H]1C[C@H](N)[C@H](O)[C@H](C)O1
IC50 (MTT): 5.8 µg/mL

O=C1C(=Nc2ccccc2I)c2ccccc2N1Cc1ccc(Br)cc1
IC50 (MTT; 48 h): 8.79 µM

C#Cc1cccc(Nc2ncnc3cc(OCCOC)c(OCCOC)cc23)c1
IC50 (LDH; 48 h): 1.05 µM

COc1cccc2c1C(=O)c1c(O)c3c(c(O)c1C2=O)C[C@@](O)(C(=O)CO)C[C@@H]3O[C@H]1C[C@H](N)[C@H](O)[C@H](C)O1
IC50 (MTT; 48 h): 8.87 µM

CCOC(=O)c1c(C)nc2ccc(-c3ccc(F)cc3)cc2c1O
IC50 (MTT; 48 h): 11 µM

O=C1Nc2ccccc2C1=Nc1ccccc1Br
IC50 (MTT; 48 h): > 100 µM

O=[N+]([O-])c1cc(I)c(O)c(C=NNc2ccc(Cl)cc2)c1
IC50 (MTT; 24 h): 14 µM

COc1ccc(N(Cc2nc(-c3ccc(F)cc3)cs2)C(=O)CCCCCC(=O)NO)cc1
IC50 (MTT; 72 h): 10.2 µM

O=[N+]([O-])c1ccc(O)c(C=NNc2ccc(Cl)cc2)c1
IC50 (MTT; 24 h): 9.3 µM

NS(=O)(=O)c1ccc(-n2nc(C(=O)NN=Cc3cccnc3)cc2-c2ccccc2)cc1
IC50 (fluorescence; 48 h): 34.1 µM

CO[C@H]1[C@H](O[C@H]([C@H]2O[C@@H](n3ccc(=O)[nH]c3=O)[C@H](O)[C@@H]2O)[C@H](NCCCNC(=O)[C@@H](NC(=O)[C@@H](NC(=O)N[C@H](C(=O)O)C(C)C)[C@@H]2CCN=C(N)N2)[C@@H](OC(=O)CCCCCCCCCCCCN(O)C(=N)N)C(C)C)C(=O)O)O[C@H](CN)[C@H]1O
IC50 (WST-1): 0.95 µM

CC(=O)OC[C@H]1O[C@@H](n2cc(Cn3c(C(=O)/C=C/c4ccc(F)cc4)nc4ccccc43)nn2)[C@H](OC(C)=O)[C@@H](OC(C)=O)[C@H]1OC(C)=O
IC50 (LDH; 48 h): 2.48 µM

Cc1ccc(NNc2nc3c(Cl)cc(Cl)cc3c(=O)n2-c2ccccc2)cc1
IC50 (MTT; 48 h): > 200 µM

CCc1ccc(N=C2C(=O)Nc3ccccc32)cc1
IC50 (MTT; 48 h): 51.7 µM

CC(=O)O[C@@]12CO[C@@H]1C[C@H](O)[C@@]1(C)C(=O)[C@H](O)C3=C(C)[C@@H](OC(=O)[C@H](O)[C@@H](NC(=O)OC(C)(C)C)c4ccccc4)C[C@@](O)([C@@H](OC(=O)c4ccccc4)[C@H]21)C3(C)C
IC50 (MTT; 48 h): 92.5 µM

CC(=NNC(=O)c1cc(-c2ccccc2)n(-c2ccc(S(N)(=O)=O)cc2)n1)c1ccc(C)cc1
IC50 (fluorescence; 48 h): 18.5 µM

Cc1cccc([N+](=O)[O-])c1N=C1SCC(=O)N1c1nnc(-c2ccc(C(F)(F)F)cc2N=C2SCC(=O)N2c2c(C)cccc2[N+](=O)[O-])s1
IC50 (MTT): 53.2 µM

O=C(C=Cc1cccs1)c1ccc(OCCOc2ccc(C(=O)C=Cc3cccs3)cc2)cc1
IC50 (MTT; 48 h): 7.87 µM

C[C@H]1[C@H](C)CC[C@]2(C)CC[C@]3(C)C(=CC(=O)[C@@H]4[C@@]5(C)CC[C@@H](O)[C@](C)(C(=O)NCc6cn(-c7cccc(Br)c7)nn6)[C@@H]5CC[C@]43C)[C@H]12
IC50 (MTT; 24 h): 67 µM

COc1ccc(C=NNC(=O)c2cc(-c3ccccc3)n(-c3ccc(S(N)(=O)=O)cc3)n2)cc1OC
IC50 (fluorescence; 48 h): 21.1 µM

C(=N\Nc1cc(N/N=C/c2ccc3ccccc3n2)ncn1)/c1ccc2ccccc2n1
IC50 (MTT; 48 h): 34.3 µM

Cc1ccc(CN2C(=O)C(=Nc3cccc(C)c3)c3ccccc32)cc1
IC50 (MTT; 48 h): 2.8 µM
